Publication PMC7913687 (Nucleic Acids Research, 2021)
Blank lines part the entries; values can stand above or below the molecule they belong to.

What was measured:
[1] = tested on: aspartate and ornithine transcarbamoylases; details: cited from earlier work
[2] = tested on: Nc1ncnc2c1ncn2[C@@H]1O[C@H](COP(=O)(O)OP(=O)(O)OP(=O)(O)O)[C@@H](O)[C@H]1O; experiment: purified protein, by the assay type; details: pH 6.0; 23.0 °C
C[C@@H](O)[C@H](N)C(=O)O = experiment: purified protein, by the assay type; details: pH 6.0; 23.0 °C
[3] = target: overall reaction (TsaC, TsaB, TsaD and TsaE) (Escherichia coli, UniProt P05852+P45748); experiment: Inhibition of t6A formation in the full TsaBCDE reaction; format: biochemical; details: read-out: IC50 (μM) Overall reaction
Procedure, shortened: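 Full reaction: 50 mM MOPS pH 7.5, 20 mM NaHCO3, 25 mM KCl, 1 mM ATP, L-Thr (0.6 mM per footnote; 1 mM in text), 10 μM unmodified E. coli tRNALys, 1 μM each TsaB/C/D/E. Variable test compound; ATP-started; 23 °C, 5 min; EDTA quench, G-50 desalting, nuclease P1/alkaline phosphatase digest. Isocratic C18 HPLC quantifies t6A at 260 nm. IC50 from near-initial rates.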

[4] = target: Escherichia coli TsaBD heterodimer, preformed from fluorescently labelled His6-TsaD and unlabelled TsaB (Escherichia coli) (UniProt P05852); experiment: MST
[5] = tested on: t^6A formation by TsaC, TsaB, TsaD and TsaE; experiment: In vitro HPLC assay for t^6A formation, overall; format: biochemical, Escherichia coli; details: for Km: read-out: Km, overall reaction, apparent, amino acid as variable substrate; for k cat, overall reaction: named ligand as variable substrate
TsaC = target: T1, TsaC (Escherichia coli, UniProt P45748); experiment: TsaC reaction; format: biochemical; details: named ligand as variable substrate
T1 sequence (P45748 1-190): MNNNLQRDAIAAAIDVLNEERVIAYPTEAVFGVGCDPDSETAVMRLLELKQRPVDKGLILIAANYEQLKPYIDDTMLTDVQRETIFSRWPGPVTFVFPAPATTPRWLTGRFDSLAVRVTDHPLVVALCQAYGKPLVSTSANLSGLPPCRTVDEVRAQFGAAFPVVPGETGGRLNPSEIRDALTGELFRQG
Procedure, shortened: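 Enzyme, with the other components and any inhibitor, preincubated 2 min at 23°C, then started with ATP. After 1 min at 23°C, injected directly onto C18 HPLC (isocratic 50 mM potassium phosphate pH 6, 1% acetonitrile). TC-AMP read by UV at 260 nm. […], measured near initial rates.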

EcTsaBDE = EcTsaBDE (Escherichia coli, UniProt P05852); experiment: Isolated second step of t^6A formation; format: biochemical
EcTsaBDE complex = details: read-out: Km for TsaE-catalyzed ATPase activity; cited from earlier work

Chain of EcTsaBDE (P05852 whole entry): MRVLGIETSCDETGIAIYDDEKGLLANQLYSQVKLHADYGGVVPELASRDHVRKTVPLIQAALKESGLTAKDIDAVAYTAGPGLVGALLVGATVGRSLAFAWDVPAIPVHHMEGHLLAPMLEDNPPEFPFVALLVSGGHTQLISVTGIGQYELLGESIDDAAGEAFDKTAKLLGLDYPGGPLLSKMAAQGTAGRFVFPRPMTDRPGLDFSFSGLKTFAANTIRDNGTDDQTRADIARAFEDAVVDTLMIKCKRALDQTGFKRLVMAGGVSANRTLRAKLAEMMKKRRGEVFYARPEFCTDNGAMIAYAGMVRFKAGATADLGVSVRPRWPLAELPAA
Chain of EcTsaBDE (P76256 whole entry partner): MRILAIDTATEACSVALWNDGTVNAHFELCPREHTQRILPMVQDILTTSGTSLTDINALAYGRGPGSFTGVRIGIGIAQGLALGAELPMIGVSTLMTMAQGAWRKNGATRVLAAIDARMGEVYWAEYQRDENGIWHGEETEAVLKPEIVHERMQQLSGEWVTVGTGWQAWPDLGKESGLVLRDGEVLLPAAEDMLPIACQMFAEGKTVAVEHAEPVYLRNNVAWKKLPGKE
Chain of overall reaction (TsaC, TsaB, TsaD and TsaE) (P76256 whole entry, one chain of several): as the sequence (P76256 whole entry partner) above
Chain of overall reaction (TsaC, TsaB, TsaD and TsaE) (P05852 whole entry, one chain of several): as the sequence (P05852 whole entry) above
Chain of Escherichia coli TsaBD heterodimer, preformed from fluorescently labelled His6-TsaD and unlabelled TsaB (Escherichia coli) (P05852 whole entry, chain 1 of 2): as the sequence (P05852 whole entry) above
Chain of Escherichia coli TsaBD heterodimer, preformed from fluorescently labelled His6-TsaD and unlabelled TsaB (Escherichia coli) (P76256 whole entry, chain 2 of 2, further chain): as the sequence (P76256 whole entry partner) above

Molecule: NC(=O)OP(=O)(O)O [CP, carbamoyl phosphate]
Km [1]: 4 to 10 µM

Molecule: EcTsaC (Escherichia coli K-12)
Km [2]: 130 ± 10 µM | kcat [2]: 0.132 ± 0.00333 s⁻¹ | Km (C[C@@H](O)[C@H](N)C(=O)O): 1770 ± 260 µM | kcat (C[C@@H](O)[C@H](N)C(=O)O): 0.15 ± 0.00667 s⁻¹

Molecule: Nc1ncnc2c1ncn2[C@@H]1O[C@H](COP(=O)(O)OP(=O)(O)O)[C@@H](O)[C@H]1O [5′-ADP, adenosine 5'-diphosphate]
IC50 [3]: 160 ± 20 µM

Molecule: Nc1ncnc2c1ncn2[C@@H]1O[C@H](COP(=O)(O)O)[C@@H](O)[C@H]1O [5′-AMP, adenosine 5'-monophosphate]
IC50 [3]: 113 ± 10 µM

The next lines start with results.

Kd [4]: 2.2 µM
Molecule: Escherichia coli TsaE (from UniProt P0AF67 1-153) (enzyme; other documents disagree on this pair)

Km [5]: 500 µM
Molecule: CCC(O)[C@H](N)C(=O)O (mixture of isomers) [hNV, (±)-3-hydroxynorvaline]

Km [5]: 590 ± 90 µM | K m, TsaC reaction (TsaC): 1770 ± 260 µM | k cat, TsaC reaction (TsaC): 0.15 ± 0.0067 s⁻¹
Molecule: C[C@@H](O)[C@H](N)C(=O)O [L-Thr, L-threonine]
k cat, overall reaction [5]: 0.007 ± 0.00033 s⁻¹

IC50 [3]: 9.3 ± 1.2 µM
Molecule: Nc1ncnc2c1ncn2[C@@H]1O[C@H](COP(=O)(O)OC(=O)N[C@@H](CO)C(=O)O)[C@@H](O)[C@H]1O [SC-AMP, serine analog of TC-AMP (L-serylcarbamoyl-adenylate)]

fold lower turnover of t^6A formation than ATPase activity (EcTsaBDE): ~80 fold | fold lower Km for t^6A second step than Km for ATPase activity (EcTsaBDE; 14 μM vs 0.64 mM): 40 fold | Kis, second step with TC-AMP as substrate (EcTsaBDE; TC-AMP 10 μM, fit to Equation 3): 1.8 mM | Kis (substrate inhibition), TsaBDE reaction (EcTsaBDE; TC-AMP 10 μM, calculated for observed substrate inhibition): 1800 µM | k cat, TsaBDE reaction (EcTsaBDE; named ligand as variable substrate): 0.002 ± 0.0017 s⁻¹ | K m, TsaC reaction (TsaC): 130 ± 10 µM | k cat, TsaC reaction (TsaC): 0.132 ± 0.0033 s⁻¹
Molecule: Nc1ncnc2c1ncn2[C@@H]1O[C@H](COP(=O)(O)OP(=O)(O)OP(=O)(O)O)[C@@H](O)[C@H]1O [ATP]
reduction in the Vmax (substrate inhibition) ([5]; at 5 mM ATP): 50% | reduction in the Vmax (substrate inhibition) ([5]; at 10 mM ATP): 90% | Kis (substrate inhibition), overall reaction ([5]; calculated for observed substrate inhibition, fit to Equation 3): 2200 µM | k cat, overall reaction [5]: 0.00667 ± 0.0067 s⁻¹ | Km (EcTsaBDE complex): 640 µM
